# Assay results taken from ChEMBL document CHEMBL1132173, “Novel derivatives of 2-pyridinemethylamine as selective, potent, and orally active agonists at 5-HT1A receptors” (J Med Chem, 1999).
# pEC50, pKi: −log10 of the molar value.
# Legend:
# [1] = target: T1, 5-hydroxytryptamine receptor 1A (Homo sapiens, UniProt P08908); experiment: In vitro effective concentration required to inhibit forskolin-stimulated cAMP levels in HA7 cells expressing human 5-HT1A receptor; assay type: functional, cell-based
# T1 sequence (P08908 whole entry): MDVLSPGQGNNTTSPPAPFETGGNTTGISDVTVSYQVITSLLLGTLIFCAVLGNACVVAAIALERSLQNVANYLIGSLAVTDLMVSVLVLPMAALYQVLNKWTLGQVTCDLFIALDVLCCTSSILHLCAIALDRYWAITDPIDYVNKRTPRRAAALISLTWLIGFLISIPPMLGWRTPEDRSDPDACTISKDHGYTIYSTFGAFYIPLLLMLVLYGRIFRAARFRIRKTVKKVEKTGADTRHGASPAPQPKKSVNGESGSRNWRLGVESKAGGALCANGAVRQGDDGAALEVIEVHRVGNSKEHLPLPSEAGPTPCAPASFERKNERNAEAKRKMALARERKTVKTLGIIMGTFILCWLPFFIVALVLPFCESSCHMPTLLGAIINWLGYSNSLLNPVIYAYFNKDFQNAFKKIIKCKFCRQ
# Summary of the method: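 HeLa HA7 cells stably expressing human 5-HT1A, at 80–90% confluency, antibiotic-free for 24 h. Preincubated 10 min at RT in DMEM/10 mM Hepes, then drug at 0.1 nM–100 µM with 100 µM forskolin and 100 µM IBMX for 10 min at RT. Stopped with 0.1 N HCl; cAMP by radioimmunoassay as % of forskolin control; pEC50.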
# Rattus norvegicus [2] = experiment: Effective intraperitoneal dose in vivo in rat after 15 mins to induce lower lip retraction; assay type: functional; conditions: ip, 0.25 h
# Summary of the method: (§1)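 Observed in 10 min windows centred 15 and 60 min post-dose, 10 s each minute, scoring lower lip retraction present or absent (0–10).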
# [3] = target: T2, 5-hydroxytryptamine receptor 1A (Rattus norvegicus, UniProt P19327); experiment: Binding affinity towards 5-hydroxytryptamine 1A receptor in rat cortex using [3H]8-OH-DPAT as a radioligand
# T2 sequence (P19327 whole entry): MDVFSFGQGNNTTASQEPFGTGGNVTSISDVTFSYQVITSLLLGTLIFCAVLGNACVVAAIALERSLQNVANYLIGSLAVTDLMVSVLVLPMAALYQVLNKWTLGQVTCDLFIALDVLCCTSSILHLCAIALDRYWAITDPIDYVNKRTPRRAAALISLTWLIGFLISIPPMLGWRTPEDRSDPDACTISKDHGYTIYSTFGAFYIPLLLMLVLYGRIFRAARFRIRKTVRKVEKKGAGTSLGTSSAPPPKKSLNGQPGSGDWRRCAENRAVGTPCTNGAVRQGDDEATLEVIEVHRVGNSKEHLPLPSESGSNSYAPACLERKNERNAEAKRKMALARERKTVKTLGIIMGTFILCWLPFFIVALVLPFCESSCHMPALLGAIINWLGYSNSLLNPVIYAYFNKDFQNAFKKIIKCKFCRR
# Summary of the method: (§2)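 Rat tissue membranes, competition against radioligand at 23 °C. Nonspecific binding: 5-HT for 5-HT1A (30 min), (+)-butaclamol for D2 (60 min), phentolamine for α1 (30 min). Tris HCl 50 mM pH 7.4 buffers. Filtration through glass-fibre filters, then scintillation counting. Run in triplicate; IC50 by nonlinear regression; Ki by Cheng–Prusoff; mean pKi of three determinations.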
# Rattus norvegicus [4] = experiment: Effective intraperitoneal dose in vivo in rat after 60 mins to induce lower lip retraction; assay type: functional; conditions: ip, 1 h; summary of the method: as §1
# Rattus norvegicus [5] = experiment: Induction of lower lip retraction in rat 60 min after administration, effective peroral dose determined in vivo; assay type: functional; conditions: po, 1 h; summary of the method: as §1
# [6] = target: T3, Adrenergic receptor alpha-1 (Rattus norvegicus, UniProt P15823+P23944+P43140); experiment: Binding affinity towards Alpha-1 adrenergic receptor using prazosin as a radioligand in rat cortex; summary of the method: as §2
# T3 sequence (P15823 whole entry): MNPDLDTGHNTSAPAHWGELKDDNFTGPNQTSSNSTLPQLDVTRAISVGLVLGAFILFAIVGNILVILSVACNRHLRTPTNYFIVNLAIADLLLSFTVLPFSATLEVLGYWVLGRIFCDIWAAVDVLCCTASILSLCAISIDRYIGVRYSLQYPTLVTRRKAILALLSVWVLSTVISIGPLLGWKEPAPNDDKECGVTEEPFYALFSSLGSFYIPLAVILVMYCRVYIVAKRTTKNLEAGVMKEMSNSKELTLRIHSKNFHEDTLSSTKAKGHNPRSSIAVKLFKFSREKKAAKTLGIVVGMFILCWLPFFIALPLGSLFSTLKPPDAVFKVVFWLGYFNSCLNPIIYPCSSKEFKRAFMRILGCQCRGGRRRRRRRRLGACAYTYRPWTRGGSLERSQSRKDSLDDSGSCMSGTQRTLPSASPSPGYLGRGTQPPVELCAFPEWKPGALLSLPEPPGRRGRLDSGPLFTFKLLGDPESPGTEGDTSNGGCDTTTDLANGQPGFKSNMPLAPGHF
# T3 sequence (P23944 whole entry): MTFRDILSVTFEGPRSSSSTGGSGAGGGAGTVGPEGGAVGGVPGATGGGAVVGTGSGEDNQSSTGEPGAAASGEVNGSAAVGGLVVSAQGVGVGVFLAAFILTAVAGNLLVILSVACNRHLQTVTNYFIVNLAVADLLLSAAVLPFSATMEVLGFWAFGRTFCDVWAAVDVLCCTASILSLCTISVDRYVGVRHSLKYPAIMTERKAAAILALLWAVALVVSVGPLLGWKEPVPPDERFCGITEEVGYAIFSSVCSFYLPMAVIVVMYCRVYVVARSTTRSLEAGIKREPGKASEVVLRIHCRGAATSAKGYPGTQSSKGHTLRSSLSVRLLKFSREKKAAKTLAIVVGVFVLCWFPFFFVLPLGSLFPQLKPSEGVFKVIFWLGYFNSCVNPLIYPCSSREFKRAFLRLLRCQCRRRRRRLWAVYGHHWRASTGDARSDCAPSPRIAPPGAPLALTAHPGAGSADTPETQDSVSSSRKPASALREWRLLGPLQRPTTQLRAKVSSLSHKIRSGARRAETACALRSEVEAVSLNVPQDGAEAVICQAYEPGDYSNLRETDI
# T3 sequence (P43140 whole entry): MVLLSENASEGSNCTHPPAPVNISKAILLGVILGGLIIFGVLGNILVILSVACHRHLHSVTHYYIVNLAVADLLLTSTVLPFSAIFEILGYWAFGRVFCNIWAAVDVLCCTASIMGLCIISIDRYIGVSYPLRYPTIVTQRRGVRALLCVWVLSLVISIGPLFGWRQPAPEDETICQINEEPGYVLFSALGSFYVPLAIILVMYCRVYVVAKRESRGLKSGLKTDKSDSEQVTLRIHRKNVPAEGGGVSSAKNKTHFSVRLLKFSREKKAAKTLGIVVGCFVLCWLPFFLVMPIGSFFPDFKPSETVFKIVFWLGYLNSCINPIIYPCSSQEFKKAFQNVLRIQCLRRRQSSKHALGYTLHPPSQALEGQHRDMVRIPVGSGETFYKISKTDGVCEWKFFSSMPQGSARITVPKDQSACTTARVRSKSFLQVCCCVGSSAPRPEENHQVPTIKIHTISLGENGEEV
# D(2) dopamine receptor = D(2) dopamine receptor (Rattus norvegicus, UniProt P61169); experiment: Binding affinity towards Dopamine receptor D2 in rat striatum using YM-09151-2 as a radioligand; assay type: tissue-based; summary of the method: as §2
# Rattus norvegicus [7] = organism: Rattus norvegicus; experiment: Maximum inhibition of immobility in the rat.(Expressed as percentage of immobility observed in vehicle controls); assay type: functional
# Summary of the method: (§3)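 Rat forced swim: 15 min pre-swim in 17 cm water at 25 °C, then 5 min test 24 h later with blind scoring of immobility. Oral dosing (10 mL/kg) 60 min before the test, n = 10 per dose. Inhibition is the difference in median immobility from vehicle controls, as % of the control median.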
# Rattus norvegicus [8] = organism: Rattus norvegicus; experiment: Potency to produce a significant inhibition of immobility in the rat.; assay type: functional
# Summary of the method: (§4)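 Rat forced swim, 5 min test 24 h after a 15 min pre-swim, with oral dose (10 mL/kg) 60 min before the test, n = 10 per dose. Significant response: immobility <138 s, a value seen in <5% of vehicle controls. ED50 by linear interpolation of % responders.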
# Rattus norvegicus [9] = organism: Rattus norvegicus; experiment: Potency to produce a significant inhibition of immobility in rat; assay type: functional; summary of the method: as §4
# Rattus norvegicus [10] = organism: Rattus norvegicus; experiment: Maximum inhibition of immobility in the rat (Expressed as percentage of immobility observed in vehicle controls); assay type: functional; summary of the method: as §3
# Rattus norvegicus [11] = experiment: Effective dose in vivo in rat to induce lower lip retraction; assay type: functional; summary of the method: as §1
# Rattus norvegicus [12] = organism: Rattus norvegicus; experiment: Potency to produce a significant inhibition of immobility in the rat; assay type: functional; summary of the method: as §4
# D(2) dopamine receptor, sequence (P61169 whole entry): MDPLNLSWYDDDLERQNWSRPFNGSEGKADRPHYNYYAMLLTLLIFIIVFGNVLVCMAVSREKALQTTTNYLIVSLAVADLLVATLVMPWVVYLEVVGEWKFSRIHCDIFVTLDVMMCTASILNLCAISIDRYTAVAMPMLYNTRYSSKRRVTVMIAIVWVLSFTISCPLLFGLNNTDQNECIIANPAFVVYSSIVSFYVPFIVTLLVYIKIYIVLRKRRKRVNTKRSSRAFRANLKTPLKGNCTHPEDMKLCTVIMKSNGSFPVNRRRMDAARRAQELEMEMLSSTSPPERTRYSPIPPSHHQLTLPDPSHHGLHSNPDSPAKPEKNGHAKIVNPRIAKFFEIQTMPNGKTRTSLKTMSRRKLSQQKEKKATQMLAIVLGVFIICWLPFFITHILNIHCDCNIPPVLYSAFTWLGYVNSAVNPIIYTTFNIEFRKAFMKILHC
pEC50 [1],pKi [3],Log Ki [6],pKi (D(2) dopamine receptor),SMILES,ED50 (Rattus norvegicus [2]),ED50 (Rattus norvegicus [4]),ED50 (Rattus norvegicus [5]),Inhibition (Rattus norvegicus [7]),ED50 (Rattus norvegicus [8]),ED50 (Rattus norvegicus [9]),Inhibition (Rattus norvegicus [10]),ED50 (Rattus norvegicus [11]),ED50 (Rattus norvegicus [12])
7.92,8.91,-6.72,6.34,O=C(c1ccc(Cl)c(Cl)c1)N1CCC(F)(CNCc2cccc(-c3cccs3)n2)CC1,0.32 mg/kg,0.32 mg/kg,1.3 mg/kg,–,–,–,–,–,–
8.24,9.57,-6.86,6.89,Cc1ccc(C(=O)N2CCC(F)(CNCc3cccc(N(C)C)n3)CC2)cc1Cl,0.08 mg/kg,0.08 mg/kg,0.32 mg/kg,–,–,–,–,–,–
8.44,–,-6.68,–,CN(C)c1cccc(CNCC2(F)CCN(C(=O)c3ccc(F)c(Cl)c3)CC2)n1,0.29 mg/kg,0.11 mg/kg,0.16 mg/kg,>80%,0.16 mg/kg,–,–,–,–
8.46,–,-6.12,–,O=C(c1ccc(F)c(Cl)c1)N1CCC(F)(CNCc2cccc(-c3ccco3)n2)CC1,0.08 mg/kg,0.11 mg/kg,0.32 mg/kg,–,–,0.09 mg/kg,>80%,–,–
8.58,8.98,-6.39,5.92,O=C(c1ccc(Cl)c(Cl)c1)N1CCC(F)(CNCc2cccc(-c3ccco3)n2)CC1,0.16 mg/kg,0.23 mg/kg,0.32 mg/kg,–,–,–,–,–,–
7.55,9.69,–,–,O=C(c1ccc(Cl)c(Cl)c1)N1CCC(F)(CNCc2cccc(-n3cccn3)n2)CC1,–,–,–,–,–,–,–,1.3 mg/kg,–
8.05,9.33,-5.9,5.65,O=C(c1ccc(Cl)c(Cl)c1)N1CCC(F)(CNCc2cccc(-c3cnco3)n2)CC1,0.32 mg/kg,0.32 mg/kg,1.3 mg/kg,–,–,–,–,–,–
8.67,–,–,–,CNc1nc(CNCC2(F)CCN(C(=O)c3ccc(F)c(Cl)c3)CC2)ccc1C,0.02 mg/kg,–,0.08 mg/kg,>80%,–,–,–,–,0.05 mg/kg
8.95,9.52,-6.1,5.39,O=C(c1ccc(Cl)c(Cl)c1)N1CCC(F)(CNCc2cccc(-c3cc[nH]n3)n2)CC1,0.32 mg/kg,0.32 mg/kg,1.3 mg/kg,–,–,–,–,–,–
–,–,–,–,CN(C)CCCN1c2ccccc2CCc2ccccc21 [IMIPRAMINE],–,–,–,–,–,80 mg/kg,31%,–,–
